Experimental data as given in paper PMC7928716 (Science Signaling, 2021).
Square brackets hold non-standard residues; d marks the D form. Peptide text beside a SMILES is read from it. * marks the point of attachment. FITC = O=C1OC2(c3ccc(O)cc3Oc3cc(O)ccc32)c2ccc(NC(=S)*)cc21; pY = N[C@@H](Cc1ccc(OP(=O)(O)O)cc1)C(=O)O; pT = C[C@@H](OP(=O)(O)O)[C@H](N)C(=O)O; pS = N[C@@H](COP(=O)(O)O)C(=O)O

Columns and labels:
NCK1 SH2 = NCK1 SH2 (Homo sapiens, UniProt P16333); assay: FP saturation; assay type: binding
AP2 μ2 = target: T1, AP2 μ2 (Homo sapiens, UniProt Q96CW1); assay: FP saturation; assay type: binding
T1 sequence (Q96CW1 160-435): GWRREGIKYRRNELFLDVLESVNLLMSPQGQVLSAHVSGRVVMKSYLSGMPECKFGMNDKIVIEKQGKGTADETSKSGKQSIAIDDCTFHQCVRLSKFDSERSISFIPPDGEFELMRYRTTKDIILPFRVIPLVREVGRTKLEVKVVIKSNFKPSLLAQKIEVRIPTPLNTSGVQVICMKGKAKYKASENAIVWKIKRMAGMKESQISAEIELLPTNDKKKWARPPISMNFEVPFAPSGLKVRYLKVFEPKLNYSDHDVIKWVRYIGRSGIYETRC
Summary of the method: (§1)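 GST-tagged domains were expressed in E. coli BL21-Gold (DE3) (IPTG induction, 16 h at 18°C) and purified on glutathione beads. The tag was removed with thrombin, and domains were dialysed into 50 mM sodium phosphate pH 7.4 with 1 mM DTT. Probes were FITC-ATG9A4–14 (AP2 μ2) and FITC-SQSTM1335–344 (ATG8 domains). 5 nM labelled peptide was mixed with an equal volume of a protein dilution series at room temperature and read without preincubation. KD came from a quadratic fit, in technical triplicates.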

GABARAPL2 ATG8 [1] = target: T2, GABARAPL2 ATG8 (Homo sapiens, UniProt P60520); assay: FP saturation; assay type: binding
Summary of the method: as §1

FYN SH2 = FYN SH2 (Homo sapiens, UniProt P06241); assay: FP saturation; assay type: binding
Summary of the method: (§2)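 The SH2 domain was expressed GST-tagged in E. coli. The tag was cleaved with HRV 3C and the protein dialysed into 50 mM sodium phosphate pH 7.4 with 1 mM DTT. KD came from a quadratic fit, in technical triplicates.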

LYN SH2 = LYN SH2 (Homo sapiens, UniProt P07948); assay: FP saturation; assay type: binding
Summary of the method: as §2

MAP1LC3B ATG8 [2] = target: T3, MAP1LC3B ATG8 (Homo sapiens, UniProt Q9GZQ8); assay: FP saturation; assay type: binding
Summary of the method: as §1

MAP1LC3A ATG8 [3] = target: T4, MAP1LC3A ATG8 (Homo sapiens, UniProt Q9H492); assay: FP saturation; assay type: binding
GABARAP ATG8 [4] = target: T5, GABARAP ATG8 (Homo sapiens, UniProt O95166); assay: FP saturation; assay type: binding
FRS2 PTB = target: T6, FRS2 PTB (Homo sapiens, UniProt Q8WU20); assay: FP saturation; assay type: binding
T6 sequence (Q8WU20 8-136): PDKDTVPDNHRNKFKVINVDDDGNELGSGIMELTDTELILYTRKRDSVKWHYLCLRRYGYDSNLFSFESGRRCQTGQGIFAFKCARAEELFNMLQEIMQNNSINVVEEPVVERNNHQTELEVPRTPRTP
Summary of the method: (§3)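 Direct FP saturation used GST-tagged PTB domains (the talin entry is the PTB-like FERM lobe), expressed in E. coli at 18°C for 16 h. GST was removed with thrombin and the protein dialysed into 50 mM sodium phosphate pH 7.4 with 1 mM DTT. KD came from a quadratic fit, in technical triplicates.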

SNX17 FERM = target: T7, SNX17 FERM (Mus musculus, UniProt Q8BVL3); assay: FP saturation; assay type: binding
T7 sequence (Q8BVL3 109-388): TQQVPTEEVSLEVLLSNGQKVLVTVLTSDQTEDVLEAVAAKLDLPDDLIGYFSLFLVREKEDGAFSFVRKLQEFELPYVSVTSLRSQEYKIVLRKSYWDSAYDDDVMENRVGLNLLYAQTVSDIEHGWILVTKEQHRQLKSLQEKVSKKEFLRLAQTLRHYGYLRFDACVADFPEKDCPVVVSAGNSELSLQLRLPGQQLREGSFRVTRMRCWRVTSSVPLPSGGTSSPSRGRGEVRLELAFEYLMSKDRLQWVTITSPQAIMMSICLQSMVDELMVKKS
Summary of the method: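 The FERM domain was expressed GST-tagged in E. coli BL21-Gold (DE3) at 18°C. The tag was removed with TEV protease and the protein dialysed into 50 mM sodium phosphate pH 7.4 with 1 mM DTT. Direct FP used 5 nM FITC-labeled peptide with a protein dilution series at room temperature and no preincubation. KD came from a quadratic fit, in technical triplicates.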

IRS1 PTB = target: T8, IRS1 PTB (Homo sapiens, UniProt P35568); assay: FP saturation; assay type: binding
T8 sequence (P35568 157-267): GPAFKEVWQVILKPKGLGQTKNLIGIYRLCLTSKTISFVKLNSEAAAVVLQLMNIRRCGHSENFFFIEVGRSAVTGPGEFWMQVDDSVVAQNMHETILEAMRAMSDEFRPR
Summary of the method: as §3

TLN2 PTB = TLN2 PTB (Homo sapiens, UniProt Q9Y4G6); assay: FP saturation; assay type: binding
Summary of the method: as §3

DOK1 PTB = target: T9, DOK1 PTB (Homo sapiens, UniProt Q99704); assay: FP saturation; assay type: binding
T9 sequence (Q99704 151-256): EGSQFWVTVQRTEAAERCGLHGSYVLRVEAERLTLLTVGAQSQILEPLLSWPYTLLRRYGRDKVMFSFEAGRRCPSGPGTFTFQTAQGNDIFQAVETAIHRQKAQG
Summary of the method: as §3

SARS-CoV-2 = conditions: study repurposing approved compounds; cited from earlier work
MAP1LC3C ATG8 = MAP1LC3C ATG8 (Homo sapiens, UniProt Q9BXW4); assay: FP displacement of FITC-SQSTM1_335–344 from MAP1LC3C ATG8; assay type: binding
Summary of the method: (§4)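 GST-tagged ATG8 domains were expressed in E. coli BL21-Gold (DE3) with 1 mM IPTG at OD600 0.7 for 16 h at 18°C. They were glutathione-bead purified, thrombin-cleaved overnight at 4°C, and dialysed into 50 mM sodium phosphate pH 7.4 with 1 mM DTT. Domain level for displacement was set from FITC-SQSTM1 saturation curves. Unlabeled peptides were in phosphate buffer. FP was read at room temperature and KI calculated.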

MAP1LC3B ATG8 [5] = target: T3, MAP1LC3B ATG8; assay: FP displacement of FITC-SQSTM1_335–344 from MAP1LC3B ATG8; assay type: binding
Summary of the method: as §4

GABARAPL2 ATG8 [6] = target: T2, GABARAPL2 ATG8; assay: FP displacement of FITC-SQSTM1_335–344 from GABARAPL2 ATG8; assay type: binding
Summary of the method: as §4

MAP1LC3A ATG8 [7] = target: T4, MAP1LC3A ATG8; assay: FP displacement of FITC-SQSTM1_335–344 from MAP1LC3A ATG8; assay type: binding
Summary of the method: as §4

GABARAP ATG8 [8] = target: T5, GABARAP ATG8; assay: FP displacement of FITC-SQSTM1_335–344 from GABARAP ATG8; assay type: binding
Summary of the method: as §4

Chain of MAP1LC3C ATG8 (Q9BXW4 2-125): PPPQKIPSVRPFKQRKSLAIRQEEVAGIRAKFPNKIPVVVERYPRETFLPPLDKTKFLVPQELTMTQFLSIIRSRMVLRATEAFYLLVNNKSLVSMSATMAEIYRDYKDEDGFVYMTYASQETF
T2 sequence (P60520 2-115): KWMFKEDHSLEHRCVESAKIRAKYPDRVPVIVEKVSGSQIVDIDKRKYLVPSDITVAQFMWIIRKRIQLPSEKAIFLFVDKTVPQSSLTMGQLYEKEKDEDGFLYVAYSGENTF
T5 sequence (O95166 2-115): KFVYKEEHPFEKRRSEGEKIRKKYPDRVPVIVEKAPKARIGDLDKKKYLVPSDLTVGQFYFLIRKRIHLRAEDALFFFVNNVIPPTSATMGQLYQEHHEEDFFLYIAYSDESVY
Chain of FYN SH2 (P06241 142-251): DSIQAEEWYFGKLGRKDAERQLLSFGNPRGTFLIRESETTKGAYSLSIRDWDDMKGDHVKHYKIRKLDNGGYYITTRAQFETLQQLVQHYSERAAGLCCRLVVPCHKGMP
Chain of LYN SH2 (P07948 127-234): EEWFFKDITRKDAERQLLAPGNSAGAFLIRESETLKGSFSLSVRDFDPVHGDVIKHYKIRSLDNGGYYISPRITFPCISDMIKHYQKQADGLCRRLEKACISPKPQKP
Chain of TLN2 PTB (Q9Y4G6 309-401): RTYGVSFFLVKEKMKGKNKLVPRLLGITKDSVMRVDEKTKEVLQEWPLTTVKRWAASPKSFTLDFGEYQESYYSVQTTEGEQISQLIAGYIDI

Structure (SMILES): CC[C@H](C)[C@H](NC(=O)[C@H](CC(=O)O)NC(=O)[C@@H](NC(=O)[C@H](CO)NC(=O)[C@H](C)NC(=O)[C@H](Cc1ccc(O)cc1)NC(=O)[C@@H]1CCCN1C(=O)[C@H](CC(N)=O)NC(=O)[C@H](CCC(=O)O)NC(=O)CNC(=O)[C@H](CO)NC(=O)[C@H](CCCNC(=N)N)NC(=S)Nc1ccc2c(c1)C(=O)OC21c2ccc(O)cc2Oc2cc(O)ccc21)[C@@H](C)CC)C(=O)N[C@@H](CO)C(=O)N[C@@H](CCCCN)C(=O)NCC(=O)N[C@@H](CCC(=O)O)C(N)=O [ACE2_775–790 Unphos.] ({FITC}-RSGENPYASIDISKGE-NH2)
- Kd (NCK1 SH2): > 100 µM
- Kd (AP2 μ2): ~60 µM
- Kd (GABARAPL2 ATG8 [1]): > 100 µM
- Kd (FYN SH2): > 100 µM
- Kd (LYN SH2): > 100 µM
- Kd (MAP1LC3B ATG8 [2]): > 100 µM
- Kd (MAP1LC3A ATG8 [3]): > 100 µM
- Kd (GABARAP ATG8 [4]): > 100 µM

Structure (SMILES): C[C@@H](O)[C@H](NC(=O)[C@H](CC(N)=O)NC(=O)[C@H](CCC(N)=O)NC(=O)[C@H](Cc1ccccc1)NC(=O)CNC(=O)[C@@H]1CCCN1C(=O)[C@H](CC(N)=O)NC(=O)[C@H](CC(N)=O)NC(=O)[C@H](CCC(=O)O)NC(=O)CNC(=O)[C@H](CCCCN)NC(=O)[C@H](CO)NC(=S)Nc1ccc2c(c1)C(=O)OC21c2ccc(O)cc2Oc2cc(O)ccc21)C(N)=O [ACE2_787–798] ({FITC}-SKGENNPGFQNT-NH2)
- Kd (FRS2 PTB): > 100 µM
- Kd (SNX17 FERM): ~100 µM
- Kd (IRS1 PTB): > 100 µM
- Kd (TLN2 PTB): > 100 µM
- Kd (DOK1 PTB): > 100 µM

Structure (SMILES): Cc1cccc(/C=N/Nc2cc(N3CCOCC3)nc(OCCc3ccccn3)n2)c1 [apilimod]
- inhibition of viral replication (SARS-CoV-2): potent inhibitor of viral replication

Structure (SMILES): CC[C@H](C)[C@H](NC(=O)[C@H](CC(N)=O)NC(=O)[C@@H](NC(=O)[C@H](Cc1ccccc1)NC(=O)[C@@H](NC(=O)[C@H](COP(=O)(O)O)NC(=O)[C@@H](NC(=O)[C@H](C)NC(=O)[C@H](CCC(=O)O)NC(=O)[C@H](CCCCN)NC(C)=O)[C@@H](C)O)[C@@H](C)O)[C@@H](C)O)C(=O)N[C@H](C(=O)N[C@@H](Cc1ccc(O)cc1)C(=O)N[C@@H](CCCNC(=N)N)C(=O)NCC(N)=O)[C@@H](C)O [pSer^778] (Ac-KEAT[pS]TFTNITYRG-NH2)
- Ki (MAP1LC3C ATG8): 16.1 ± 0.5 µM
- Ki (MAP1LC3B ATG8 [5]): > 100 µM
- Ki (GABARAPL2 ATG8 [6]): 80 ± 5 µM
- Ki (MAP1LC3A ATG8 [7]): 29.4 ± 0.5 µM

Structure (SMILES): CC[C@H](C)[C@H](NC(=O)[C@H](CC(N)=O)NC(=O)[C@@H](NC(=O)[C@H](Cc1ccccc1)NC(=O)[C@@H](NC(=O)[C@H](CO)NC(=O)[C@@H](NC(=O)[C@H](C)NC(=O)[C@H](CCC(=O)O)NC(=O)[C@H](CCCCN)NC(C)=O)[C@@H](C)OP(=O)(O)O)[C@@H](C)O)[C@@H](C)O)C(=O)N[C@H](C(=O)N[C@@H](Cc1ccc(O)cc1)C(=O)N[C@@H](CCCNC(=N)N)C(=O)NCC(N)=O)[C@@H](C)O [pThr^777] (Ac-KEA[pT]STFTNITYRG-NH2)
- Ki (MAP1LC3C ATG8): 73 ± 4 µM
- Ki (MAP1LC3B ATG8 [5]): > 100 µM
- Ki (GABARAP ATG8 [8]): 47 ± 3 µM
- Ki (MAP1LC3A ATG8 [7]): > 100 µM

Structure (SMILES): CC[C@H](C)[C@H](NC(=O)[C@H](CC(N)=O)NC(=O)[C@@H](NC(=O)[C@H](Cc1ccccc1)NC(=O)[C@@H](NC(=O)[C@H](CO)NC(=O)[C@@H](NC(=O)[C@H](C)NC(=O)[C@H](CCC(=O)O)NC(=O)[C@H](CCCCN)NC(C)=O)[C@@H](C)O)[C@@H](C)OP(=O)(O)O)[C@@H](C)O)C(=O)N[C@H](C(=O)N[C@@H](Cc1ccc(OP(=O)(O)O)cc1)C(=O)N[C@@H](CCCNC(=N)N)C(=O)NCC(N)=O)[C@@H](C)O [pThr^779/pTyr^785] (Ac-KEATS[pT]FTNIT[pY]RG-NH2)
- Ki (MAP1LC3C ATG8): 8 ± 2 µM
- Ki (MAP1LC3B ATG8 [5]): 15 ± 1 µM
- Ki (GABARAP ATG8 [8]): 17.8 ± 0.8 µM
- Ki (MAP1LC3A ATG8 [7]): 8.5 ± 0.5 µM

Structure (SMILES): CC[C@H](C)[C@H](NC(=O)[C@H](CC(N)=O)NC(=O)[C@@H](NC(=O)[C@H](Cc1ccccc1)NC(=O)[C@@H](NC(=O)[C@H](CO)NC(=O)[C@@H](NC(=O)[C@H](C)NC(=O)[C@H](CCC(=O)O)NC(=O)[C@H](CCCCN)NC(C)=O)[C@@H](C)O)[C@@H](C)OP(=O)(O)O)[C@@H](C)O)C(=O)N[C@H](C(=O)N[C@@H](Cc1ccc(O)cc1)C(=O)N[C@@H](CCCNC(=N)N)C(=O)NCC(N)=O)[C@@H](C)O [pThr^779] (Ac-KEATS[pT]FTNITYRG-NH2)
- Ki (MAP1LC3C ATG8): 82 ± 3 µM
- Ki (MAP1LC3B ATG8 [5]): > 100 µM
- Ki (GABARAPL2 ATG8 [6]): > 100 µM
- Ki (MAP1LC3A ATG8 [7]): > 100 µM

Structure (SMILES): CC[C@H](C)[C@H](NC(=O)[C@H](CC(N)=O)NC(=O)[C@@H](NC(=O)[C@H](Cc1ccccc1)NC(=O)[C@@H](NC(=O)[C@H](CO)NC(=O)[C@@H](NC(=O)[C@H](C)NC(=O)[C@H](CCC(=O)O)NC(=O)[C@H](CCCCN)NC(C)=O)[C@@H](C)O)[C@@H](C)O)[C@@H](C)O)C(=O)N[C@H](C(=O)N[C@@H](Cc1ccc(OP(=O)(O)O)cc1)C(=O)N[C@@H](CCCNC(=N)N)C(=O)NCC(N)=O)[C@@H](C)O [pTyr^785] (Ac-KEATSTFTNIT[pY]RG-NH2)
- Ki (MAP1LC3C ATG8): 83 ± 4 µM
- Ki (MAP1LC3B ATG8 [5]): 81 ± 2 µM
- Ki (GABARAPL2 ATG8 [6]): 89 ± 12 µM
- Ki (MAP1LC3A ATG8 [7]): 38 ± 2 µM
